Experimental data from ChEMBL document CHEMBL4196059, “Design, synthesis, and biological evaluation of stable β6.3-Helices: Discovery of non-hemolytic antibacterial peptides” (Eur J Med Chem, 2018).
Active and inactive are the calls of the source. The rule behind the calls is not given here.

What was measured:
[1] = tested on: Staphylococcus aureus; test: Growth inhibition of methicillin-resistant Staphylococcus aureus ATCC 43300 at 32 ug/ml after 18 hrs; assay type: functional; conditions: ATCC 43300, 18 h, read-out: GI
How it was run: (§1)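 Mid-log cultures in cation-adjusted Mueller Hinton broth were added at 5×10^5 CFU/mL to wells at a final compound concentration of 32 μg/mL. Plates stood at 37 °C for 18 h. Growth was read by OD600, and % inhibition was computed against media-only and untreated-bacteria controls.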

[2] = tested on: Escherichia coli; test: Growth inhibition of Escherichia coli ATCC 25922 at 32 ug/ml after 18 hrs; assay type: functional; conditions: ATCC 25922, 18 h, read-out: GI
How it was run: (§2)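 Mid-log cultures were prepared as above and seeded at 5×10^5 CFU/mL with compound at a final 32 μg/mL, then held static at 37 °C for 18 h. Growth was read as OD600. Percent inhibition was calculated against media-only and bacteria-only controls on the same plate.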

[3] = tested on: Candida albicans; test: Growth inhibition of Candida albicans ATCC 90028 at 32 ug/ml after 24 hrs by OD530 light-scattering microspectrophotometric method; conditions: ATCC 90028, 24 h, read-out: GI
[4] = tested on: Klebsiella pneumoniae; test: Growth inhibition of multidrug-resistant Klebsiella pneumoniae ATCC 700603 at 32 ug/ml after 18 hrs; assay type: functional; conditions: ATCC 700603, 18 h, read-out: GI; how it was run: as §1
[5] = Hemolytic activity against human RBC at 100 uM after 1 hr by Drabkin's assay relative to control; assay type: ADME, cell-based, Erythrocyte; conditions: human red blood cells (erythrocytes), read-out: Activity
[6] = Hemolytic activity against human RBC at 50 uM after 1 hr by Drabkin's assay relative to control; assay type: ADME, cell-based, Erythrocyte; conditions: human red blood cells (erythrocytes), read-out: Activity
[7] = tested on: Acinetobacter baumannii; test: Growth inhibition of Acinetobacter baumannii ATCC 19606 at 32 ug/ml after 18 hrs; assay type: functional; conditions: ATCC 19606 = CIP 70.34 = JCM 6841, 18 h, read-out: GI; how it was run: as §2
[8] = tested on: Pseudomonas aeruginosa; test: Growth inhibition of Pseudomonas aeruginosa ATCC 27853 at 32 ug/ml after 18 hrs; assay type: functional; conditions: ATCC 27853, 18 h, read-out: GI; how it was run: as §2
[9] = tested on: Cryptococcus neoformans; test: Growth inhibition of Cryptococcus neoformans H99 ATCC 208821 at 32 ug/ml after 24 hrs by resazurin dye-based microspectrophotometric assay; assay type: functional; conditions: var. grubii H99 ATCC 208821, 24 h, read-out: GI
How it was run: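 Yeasts were grown 3 days on YPD agar at 30 °C, suspended from five colonies and diluted in YNB broth to a final 2.5×10^3 CFU/mL. Compound at a final 32 μg/mL; incubated 24 h at 35 °C without shaking. C. albicans was read at OD530. C. neoformans was read as OD600–570 after resazurin (0.001% final) and a further 2 h at 35 °C. Fluconazole was the standard.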

[10] = tested on: Erythrocyte; test: Hemolytic activity against human RBC after 1 hr by Drabkin's assay; assay type: ADME, cell-based
[11] = tested on: Lipid bilayer; test: Induction of pore formation in POPC vesicles at 20 uM after 3 hrs by carboxyfluorescein dye leakage assay; conditions: in the assay text read “after 3 mins” for “after 3 hrs”
How it was run: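 POPC or DOPC liposomes were hydrated in 10 mM HEPES, 100 mM KCl, pH 7.4, containing 50 mM carboxyfluorescein. Size was checked by dynamic light scattering, and vesicles were used at 2.2×10^10 per mL. Peptide at 20 μM was equilibrated with vesicles for 3 min, and dye leakage was measured.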

[12] = Hemolytic activity against human RBC at 0.39 uM after 1 hr by Drabkin's assay relative to control; assay type: ADME, cell-based, Erythrocyte; conditions: human red blood cells (erythrocytes), read-out: Activity
[13] = Hemolytic activity against human RBC at 0.78 uM after 1 hr by Drabkin's assay relative to control; assay type: ADME, cell-based, Erythrocyte; conditions: human red blood cells (erythrocytes), read-out: Activity
[14] = Hemolytic activity against human RBC at 25 uM after 1 hr by Drabkin's assay relative to control; assay type: ADME, cell-based, Erythrocyte; conditions: human red blood cells (erythrocytes), read-out: Activity
[15] = Hemolytic activity against human RBC at 1.56 uM after 1 hr by Drabkin's assay relative to control; assay type: ADME, cell-based, Erythrocyte; conditions: human red blood cells (erythrocytes), read-out: Activity
[16] = Hemolytic activity against human RBC at 12.5 uM after 1 hr by Drabkin's assay relative to control; assay type: ADME, cell-based, Erythrocyte; conditions: human red blood cells (erythrocytes), read-out: Activity
[17] = Hemolytic activity against human RBC at 6.25 uM after 1 hr by Drabkin's assay relative to control; assay type: ADME, cell-based, Erythrocyte; conditions: human red blood cells (erythrocytes), read-out: Activity
[18] = Hemolytic activity against human RBC at 3.125 uM after 1 hr by Drabkin's assay relative to control; assay type: ADME, cell-based, Erythrocyte; conditions: human red blood cells (erythrocytes), read-out: Activity

SMILES | inhibition of growth at 32 µg/mL [1] [%] | inhibition of growth at 32 µg/mL [2] [%] | inhibition of growth at 32 µg/mL [3] [%] | inhibition of growth at 32 µg/mL [4] [%] | hemolysis at 1 h, 100 µM [5] [%] | hemolysis at 1 h, 50 µM [6] [%] | inhibition of growth at 32 µg/mL [7] [%] | inhibition of growth at 32 µg/mL [8] [%] | inhibition of growth at 32 µg/mL [9] [%] | Activity [10] | Activity [11] | hemolysis at 1 h, 0.39 µM [12] [%] | hemolysis at 1 h, 0.78 µM [13] [%] | hemolysis at 1 h, 25 µM [14] [%] | hemolysis at 1 h, 1.56 µM [15] [%] | hemolysis at 1 h, 12.5 µM [16] [%] | hemolysis at 1 h, 6.25 µM [17] [%] | hemolysis at 1 h, 3.125 µM [18] [%]
CC(C)(C)OC(=O)N1CCC[C@H]1C(=O)N1CCCN1C(=O)N1CCC[C@H]1C(=O)N1CCCN1C(=O)N1CCC[C@H]1C(=O)N1CCCN1C(=O)N1CCC[C@H]1C(=O)N1CCCN1 | 28.3 | 4.51 | 3.56 | 4.51 | 0.723 | 0.061 | 7.37 | -4.17 | -0.655 | Dose-dependent effect | – | – | – | – | – | – | – | –
Cl.O=C(OCc1ccccc1)N1CCCN1C(=O)[C@@H]1CCCN1C(=O)N1CCCN1C(=O)[C@@H]1CCCN1C(=O)N1CCCN1C(=O)[C@@H]1CCCN1C(=O)N1CCCN1C(=O)[C@@H]1CCCN1 | 23.8 | 0.27 | 4.48 | 0.27 | 0.045 | -0.013 | 34.9 | -10.1 | -1.33 | Dose-dependent effect | – | – | – | – | – | – | – | –
O=C(OCc1ccccc1)N1CCCN1C(=O)[C@@H]1CCCN1C(=O)N1CCCN1C(=O)[C@@H]1CCCN1C(=O)N1CCCN1C(=O)[C@@H]1CCCN1C(=O)N1CCCN1C(=O)[C@@H]1CCCN1C(=O)N1CCCN1C(=O)[C@@H]1CCCN1C(=O)N1CCCN1C(=O)[C@@H]1CCCN1C(=O)N1CCCN1C(=O)[C@@H]1CCCN1C(=O)N1CCCN1C(=O)[C@@H]1CCCN1 | 28.6 | 14.8 | 4.07 | 14.8 | – | – | 38.4 | -2.53 | 0.967 | – | inactive | – | – | – | – | – | – | –
CC(C)(C)OC(=O)[C@@H]1CCCN1C(=O)N1CCCN1C(=O)[C@@H]1CCCN1C(=O)N1CCCN1C(=O)[C@@H]1CCCN1C(=O)N1CCCN1C(=O)[C@@H]1CCCN1C(=O)N1CCCN1C(=O)[C@@H]1CCCN1C(=O)N1CCCN1C(=O)[C@@H]1CCCN1C(=O)N1CCCN1C(=O)[C@@H]1CCCN1C(=O)N1CCCN1C(=O)[C@@H]1CCCN1C(=O)N1CCCN1 | 20.7 | 5.27 | 2.92 | 5.27 | – | – | 17.8 | -8.18 | -3.43 | – | – | – | – | – | – | – | – | –
O=CN1CCCN1C(=O)N1CCC[C@H]1C(=O)N1CCCN1C(=O)N1CCC[C@H]1C(=O)N1CCCN1C(=O)N1CCC[C@H]1C(=O)N1CCCN1C(=O)N1CCC[C@H]1C(=O)N1CCCN1C(=O)N1CCC[C@H]1C(=O)NCCO | – | – | – | – | -0.251 | -0.361 | – | – | – | Dose-dependent effect | inactive | 0.361 | 0.08 | 0 | -0.452 | -0.913 | -0.361 | 0.02
O=CN1CCCN1C(=O)N1CCC[C@H]1C(=O)N1CCCN1C(=O)N1CCC[C@H]1C(=O)N1CCCN1C(=O)N1CCC[C@H]1C(=O)N1CCCN1C(=O)N1CCC[C@H]1C(=O)N1CCCN1C(=O)N1CCC[C@H]1C(=O)N1CCCN1C(=O)N1CCC[C@H]1C(=O)N1CCCN1C(=O)N1CCC[C@H]1C(=O)NCCO | 13.7 | 5.64 | 3.52 | 5.64 | 1.4 | 0.4 | 6.14 | -5.12 | -8.29 | Dose-dependent effect | inactive | 0.023 | 0.072 | 0.41 | -0.049 | -0.045 | -0.29 | -0.045
